Data as given in ChEMBL document CHEMBL5032499, “A Druglike Small Molecule that Targets r(CCUG) Repeats in Myotonic Dystrophy Type 2 Facilitates Degradation by RNA Quality Control Pathways” (J Med Chem, 2021).
pIC50: −log10 of the molar value. Calls of active or inactive are those of the source. No cut-off for these calls is given here.

What was measured:
[1] = Induction of disruption of r(CCUG)12-MBNL1 complex (unknown origin) incubated for 15 mins by TR-FRET assay; set-up: species or system Homo sapiens
Summary of the method: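 Biotinylated r(CCUG)12 was folded at 60 °C for 5 min in 20 mM HEPES pH 7.5, 110 mM KCl, 10 mM NaCl. It was then brought to assay buffer (plus 2 mM MgCl2, 2 mM CaCl2, 5 mM DTT, 0.1% BSA, 0.5% Tween-20) and preincubated 15 min with MBNL1-His6 (final 80 nM RNA, 60 nM protein). Compound was added for 15 min, then streptavidin-XL665 (40 nM) and anti-His6-Tb (0.44 ng/μL) for 30 min at room temperature. TR-FRET 545/665 ratios were read; IC50 was taken from dose-response fits.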

Fibroblast [2] = test: Cytotoxicity against DM2 patient derived fibroblast assessed as cell viability at 5 uM incubated for 48 hrs by Cell Titre-Glo assay; assay type: cell-based; details: human
Summary of the method: (§1)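 DM2 patient-derived fibroblasts were grown in high-glucose DMEM with 20% FBS at 37 °C, 5% CO2. After 48 h of compound treatment, viability was read as CellTiter-Glo luminescence after 10 min at room temperature (n = 6 replicates, one independent experiment).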

Homo sapiens [3] = species: Homo sapiens; test: Binding affinity to r(GACAGCCUGCUGUC)2 duplex (unknown origin) assessed as positive phase signal at 300 uM by waterLOGSY NMR spectroscopy
Summary of the method: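 For WaterLOGSY NMR, each compound at 300 μM was run alone or with 15 μM RNA (20:1 compound:RNA) in H2O containing 5% D2O by volume.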

Homo sapiens [4] = species: Homo sapiens; test: Inhibition of r(CCUG)12-MBNL1 complex formation (unknown origin) assessed as rescue of IR exon 11 splicing defect at 5 uM by RT-PCR analysis; set-up: scale not given: the % may be the effect or the level left
Summary of the method: (§2)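 DM2 patient fibroblasts were treated at ~40% confluency for 48 h. About 1 μg of total RNA was reverse transcribed, and IR exon 11 was PCR-amplified for 35 cycles (95 °C/58 °C/72 °C). Products were resolved on 2% agarose stained with ethidium bromide and quantified by densitometry. Percent rescue was calculated as (DM2 untreated − treated exclusion)/(DM2 untreated − WT exclusion) × 100.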

Homo sapiens [5] = species: Homo sapiens; test: Binding affinity to r(GACAGCCUGCUGUC)2 (unknown origin) duplex assessed as resonance shift in H6 and H8 protons of RNA […] by 1D NMR spectroscopy
Summary of the method: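 For 1D NMR, RNA at 100 μM in 100% D2O was titrated with compound at 0.5, 1.0, 1.5 and 2.0 compound:RNA molar ratios, each in a separate sample.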

Fibroblast [6] = test: Cytotoxicity against DM2 patient derived fibroblast assessed as cell viability upto 20 uM incubated for 48 hrs by Cell Titre-Glo assay; assay type: cell-based; details: human; summary of the method: as §1
Homo sapiens [7] = species: Homo sapiens; test: Inhibition of r(CCUG)12-MBNL1 complex formation (unknown origin) assessed as rescue of IR exon 11 splicing defect at 1 uM by RT-PCR analysis; set-up: scale not given: the % may be the effect or the level left; summary of the method: as §2

SMILES	pIC50 [1]	further results
Cc1ccc2nc(Nc3ccc4nc(N5CCOCC5)sc4c3)nc(NCCCO)c2c1	6.70	Activity (Fibroblast [2]): Toxic
COc1ccc(Nc2nc(N(C)C)c3ccccc3n2)cc1	4.19	
CNc1nc(Nc2cccc(O)c2)nc2ccccc12	3.98	
Cc1ccc2nc(Nc3ccc4c(c3)OCCO4)nc(NCCCO)c2c1	4.90	
CN1CCN(c2nc(Nc3ccc(O)cc3)nc3ccccc23)CC1	3.81	
Cc1ccc2nc(Nc3ccc4nc(NC5CCN(Cc6ccccc6)CC5)sc4c3)nc(NCCCO)c2c1	6.40	Activity (Fibroblast [2]): Toxic
Cc1ccc2nc(Nc3ccc4nc(N5CCN(C)CC5)sc4c3)nc(NCCCO)c2c1	6.00	Activity (Fibroblast [2]): Toxic
Cc1ccc2nc(Nc3ccc4nc(-c5ccc(F)cc5)sc4c3)nc(NCCCO)c2c1	3.70	Activity (Fibroblast [2]): Toxic
CN(C)c1nc(Nc2ccc(C(N)=O)cc2)nc2ccccc12	4.30	Activity (Homo sapiens [3]): inactive
COc1cccc(Nc2nc(N(C)C)c3ccccc3n2)c1	4.07	
Cc1ccc2nc(Nc3ccc4cnn(C)c4c3)nc(NCCCO)c2c1	4.52	Activity (Fibroblast [2]): Toxic
CN(C)c1ccc(Nc2nc(N(C)C)c3ccccc3n2)cc1	4.22	
CC(=O)Nc1cccc(Nc2nc(N3CCCC3)c3ccccc3n2)c1	4.15	
CCNc1nc(Nc2cccc(O)c2)nc2ccccc12	3.87	
COc1ccc(Nc2nc(NCCO)c3ccccc3n2)cc1Cl	4.30	
Cc1ccc2nc(Nc3ccc4nc(-c5ccccc5C)sc4c3)nc(NCCCO)c2c1	3.70	
Cc1c(Nc2nc(NCCCO)c3ccccc3n2)ccc2c1OCCO2	3.87	
CC(=O)Nc1ccc(Nc2nc(NCCO)c3ccccc3n2)cc1	4.22	
Cc1ccc2nc(Nc3ccc4nc(C(N)=O)sc4c3)nc(NCCCO)c2c1	3.70	
OCCCNc1nc(Nc2ccccc2)nc2ccccc12	3.78	
Cc1ccc2nc(Nc3ccc4nc(NCCN5CCOCC5)sc4c3)nc(NCCCO)c2c1	6.52	Activity (Fibroblast [2]): Toxic

SMILES	pIC50 [1]	further results
COCCn1cncc1CNC(=O)Nc1ccc2cnn(C)c2c1	3.70	
COc1cc(-c2nc3cc(-n4cnnn4)ccc3[nH]2)ccc1OCCN1CCCC1	4.15	
Cc1ccc2nc(Nc3ccc4nc(C)oc4c3)nc(NCCCO)c2c1	5.00	
CC(=O)c1cccc(Nc2nc(N(C)C)c3ccccc3n2)c1	4.00	
CCOc1ccc(C(=O)Nc2cc(-c3nc4ccccc4[nH]3)ccc2Cl)cc1[N+](=O)[O-]	3.98	
Cc1ccc2nc(Nc3ccc4nc(-c5ccc6[nH]ccc6c5)sc4c3)nc(NCCCO)c2c1	3.70	
OCCCNc1nc(Nc2ccc3c(c2)OCCO3)nc2c1CCCC2	4.05	
Cn1ncc2ccc(Nc3nc(NCCCO)c4ccccc4n3)cc21	4.52	
Cc1ccc2nc(Nc3ccc4nc(NCCOc5ccccc5)sc4c3)nc(NCCCO)c2c1	3.96	
CN1CCOc2cc(Nc3nc(NCCCO)c4ccccc4n3)ccc21	4.15	
COC(=O)c1cccc(Nc2nc(N)c3ccccc3n2)c1	3.70	
Cc1nc2ccc(Nc3nc(NCCCO)c4ccccc4n3)cc2s1	5.15	
CC(=O)Nc1ccc(Nc2nc(NCCCO)c3ccccc3n2)cc1	3.70	
OCCCNc1nc(Nc2ccc3c(c2)OCCO3)nc2ccc(F)cc12	4.22	
CCNc1nc(Nc2ccc(NC(C)=O)cc2)nc2ccccc12	4.52	Activity (Homo sapiens [3]): inactive
OCCCNc1nc(Nc2ccc3c(c2)OCCO3)nc2c1COC2	3.70	
CC(C)(C)C(Cn1ccnc1)NC(=O)Nc1ccc2[nH]ncc2c1 (stereo not given)	3.72	
CCOc1cc(-c2nc3cc(-n4cnnn4)ccc3[nH]2)ccc1O	3.70	
OCCCNc1nc(Nc2ccc(O)cc2)nc2ccccc12	4.02	
CCNc1nc(Nc2ccc(O)cc2)nc2ccccc12	4.00	
CN(c1ccc2c(c1)OCCO2)c1nc(NCCCO)c2ccccc2n1	3.70	

SMILES	pIC50 [1]	further results
CC(=O)Nc1cccc(Nc2nc(NCC3CCCO3)c3ccccc3n2)c1 (stereo not given)	4.05	
CC(O)c1cccc(Nc2nc(N(C)C)c3ccccc3n2)c1 (stereo not given)	4.02	
Cc1ccc2nc(Nc3ccc4nc(NCC(C)(C)O)sc4c3)nc(NCCCO)c2c1	6.00	Activity (Homo sapiens [4]): 30%; Activity (Fibroblast [2]): Non-Toxic
Cc1ccc(Nc2nc(NCCCO)c3ccccc3n2)cc1	3.82	
CC(=O)c1cccc(Nc2nc(NCCCO)c3ccccc3n2)c1	4.12	
Cc1ccc2nc(Nc3ccc4nc(NCc5ccc6c(c5)OCO6)sc4c3)nc(NCCCO)c2c1	3.98	
COc1cccc(Nc2nc(NCCCO)c3ccccc3n2)c1	4.00	
Cc1ccc2nc(Nc3ccc4nc(NCC(C)C)sc4c3)nc(NCCCO)c2c1	6.52	Activity (Fibroblast [2]): Toxic
OCCCNc1nc(Nc2ccc3c(c2)OCCO3)nc2cc(F)ccc12	3.70	
Cc1nc2ccc(Nc3nc(NCCCO)c4ccccc4n3)cc2o1	5.00	
OCCCNc1nc(Nc2ccc3c(c2)OCCO3)nc2c(F)cccc12	3.70	
Cc1ccc2nc(Nc3ccc4nc(-c5cccc(F)c5)sc4c3)nc(NCCCO)c2c1	3.70	
Cc1ccccc1Nc1nc(NCCCO)c2ccccc2n1	4.10	
CC(O)c1cccc(Nc2nc(N3CCCC3)c3ccccc3n2)c1 (stereo not given)	4.15	
CN(C)c1nc(Nc2ccc3c(c2)OCCO3)nc2ccccc12	4.10	
CC(=O)Nc1ccc(Nc2nc(N3CCCC3)c3ccccc3n2)cc1	4.46	Activity (Homo sapiens [3]): inactive
COc1ccc(Nc2nc(NCCCO)c3ccccc3n2)cc1	4.40	Activity (Homo sapiens [5]): Active; Activity (Fibroblast [6]): Non-Toxic; Activity (Homo sapiens [3]): Active
Cc1ccc2nc(Nc3ccc4nc(NCCc5ccc(S(N)(=O)=O)cc5)sc4c3)nc(NCCCO)c2c1	5.00	
Cn1nc(Nc2nc(NCCCO)c3ccccc3n2)c2ccccc21	3.70	
CN(C)c1ccc(Nc2nc(N3CCOCC3)c3ccccc3n2)cc1	3.70	
OCCCNc1nc(Nc2cccc(F)c2)nc2ccccc12	3.87	

SMILES	pIC50 [1]	further results
Cc1ccc2nc(Nc3ccc4nc(NCCOCc5ccccc5)sc4c3)nc(NCCCO)c2c1	4.70	
Cc1ccc2nc(Nc3ccc4nc(-c5cc[nH]n5)sc4c3)nc(NCCCO)c2c1	4.70	
C=CCNc1nc(Nc2ccc(O)cc2)nc2ccccc12	4.07	
CN(C)c1nc(Nc2ccc(O)cc2)nc2ccccc12	4.15	
Cc1cccc2c(NCCCO)nc(Nc3ccc4c(c3)OCCO4)nc12	3.98	
Cc1n[nH]c2nc(Nc3ccc4c(c3)OCCO4)nc(NCCCO)c12	3.70	
CN(C)c1ccc(Nc2nc(NCCCO)c3ccccc3n2)cc1	4.40	Activity (Homo sapiens [5]): Active; Activity (Fibroblast [6]): Non-Toxic; Activity (Homo sapiens [3]): Active
OCCCNc1nc(Nc2ccc3c(c2)OCCO3)nc2ccccc12	4.30	Activity (Homo sapiens [5]): Active; Activity (Homo sapiens [4]): 50%; Activity (Fibroblast [6]): Non-Toxic; Activity (Homo sapiens [7]): 12%; Activity (Homo sapiens [3]): Active
Cc1ccc2nc(Nc3ccc4nc(NCCN(C)C)sc4c3)nc(NCCCO)c2c1	5.40	Activity (Homo sapiens [4]): inactive; Activity (Homo sapiens [7]): inactive; Activity (Fibroblast [2]): Non-Toxic
OCCCNc1nc(Nc2ccc3c(c2)OC(F)(F)O3)nc2ccccc12	3.77	
CN(C)c1nc(Nc2cccc(O)c2)nc2ccccc12	4.12	
CC(=O)Nc1ccc(Nc2nc(NCC3CCCO3)c3ccccc3n2)cc1 (stereo not given)	4.35	Activity (Homo sapiens [5]): Active; Activity (Fibroblast [6]): Non-Toxic; Activity (Homo sapiens [3]): Active
Cc1ccc2nc(Nc3ccc4nc(N(CCO)CCO)sc4c3)nc(NCCCO)c2c1	5.00	
OCCCNc1nc(Nc2ccc3c(c2)OCO3)nc2ccccc12	3.70	
CC(=O)Nc1cccc(Nc2nc(NCCCO)c3ccccc3n2)c1	3.96	
CC(=O)Nc1cccc(Nc2nc(N(C)C)c3ccccc3n2)c1	4.10	
CCn1nc(CNC(=O)CN(C)C2CCNCC2)c2ccccc21	4.15	
OCCCNc1nc(Nc2cccc(O)c2)nc2ccccc12	3.70	
